Measurements as given in ChEMBL document CHEMBL2029304, “Synthesis and SAR of tetrahydroisoquinolines as Rev-erbα agonists” (Bioorg Med Chem Lett, 2012).

Tests used:
[1] = target: T1, Nuclear receptor subfamily 1 group D member 1 (Homo sapiens) (UniProt P20393); assay: Agonist activity at Rev-erbalpha assessed as repression of transcription at 10 uM by luciferase-reporter gene assay relative to control; format: functional
T1 sequence (whole entry): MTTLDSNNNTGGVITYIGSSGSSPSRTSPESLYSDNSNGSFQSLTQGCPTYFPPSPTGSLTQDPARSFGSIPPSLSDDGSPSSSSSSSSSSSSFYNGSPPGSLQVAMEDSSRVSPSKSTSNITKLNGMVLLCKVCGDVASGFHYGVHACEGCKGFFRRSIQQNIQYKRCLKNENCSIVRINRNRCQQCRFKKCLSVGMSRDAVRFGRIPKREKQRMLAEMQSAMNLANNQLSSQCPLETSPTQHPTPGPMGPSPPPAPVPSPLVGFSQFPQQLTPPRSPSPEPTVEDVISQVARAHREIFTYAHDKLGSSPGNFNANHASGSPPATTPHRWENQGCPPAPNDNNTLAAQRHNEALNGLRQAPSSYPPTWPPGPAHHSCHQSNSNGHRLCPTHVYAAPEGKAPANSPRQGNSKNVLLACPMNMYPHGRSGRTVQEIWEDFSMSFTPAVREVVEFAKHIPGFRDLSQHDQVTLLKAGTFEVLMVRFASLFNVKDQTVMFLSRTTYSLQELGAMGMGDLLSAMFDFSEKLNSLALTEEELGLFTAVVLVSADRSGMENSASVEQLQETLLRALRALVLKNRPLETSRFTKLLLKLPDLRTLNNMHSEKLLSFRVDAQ
Method in brief: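 Cells co-transfected with a full-length Rev-erbα expression plasmid and a luciferase reporter driven by the Bmal1 promoter. Compounds were screened at 1 μM and 10 μM for repression of Bmal1-driven transcription. The value is the fold change in luciferase signal relative to the DMSO control at 10 μM compound, where 1.0 means no repression.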

[2] = target: T2, Nuclear receptor subfamily 1 group D member 1 (Homo sapiens, UniProt P20393); assay: Agonist activity at Rev-erbalpha assessed as repression of transcription by luciferase-reporter gene assay; format: functional
T2 sequence (P20393 whole entry): T1 sequence (whole entry)
Method in brief: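 Cells co-transfected with a full-length Rev-erbα expression plasmid and a luciferase reporter driven by the Bmal1 promoter; repression of Bmal1 transcription read by luciferase. Compounds first tested at 1 μM and 10 μM, value given as fold change versus DMSO control at 10 μM (1.0 = no repression). Active compounds then titrated in an eleven-point dose response to give EC50.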

[3] = Half life in Sprague-Dawley rat at 1 mg/kg, iv and 2 mg/kg, po by LC-MS/MS analysis; format: ADME, organism-based; settings: in vivo
Method in brief: (§1)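 Male/female unspecified Sprague-Dawley rats, n = 3; single 1 mg/kg i.v. dose and 2 mg/kg oral gavage dose. Blood sampled at 5, 15, 30 min, 1, 2, 4, 6, 8 h into EDTA tubes, plasma by centrifugation, proteins precipitated with acetonitrile, drug measured by LC-MS/MS. Noncompartmental analysis gave t1/2, clearance, Vd, AUC, Cmax and oral bioavailability.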

Rattus norvegicus [4] = assay: Volume of distribution in Sprague-Dawley rat at 1 mg/kg, iv and 2 mg/kg, po by LC-MS/MS analysis; format: ADME, organism-based; settings: in vivo; method in brief: as §1
Rattus norvegicus [5] = assay: Oral bioavailability in Sprague-Dawley rat at 2 mg/kg by LC-MS/MS analysis; format: ADME, organism-based; settings: in vivo; method in brief: as §1
Brain = assay: Brain penetration in C57Bl6 mouse at 10 mg/kg, ip after 2 hrs by LC-MS/MS analysis; format: ADME, organism-based; design: dose 10 mg/kg, route intraperitoneal; settings: in vivo
Method in brief: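 C57Bl6 mice (n = 3), single 10 mg/kg intraperitoneal dose; blood and brain collected at 2 h, plasma frozen at −80°C. Plasma and brain mixed with acetonitrile (1:5 v:v or w:v), brain probe-sonicated, drug measured by LC-MS/MS against plasma or blank-brain-matrix standards; brain penetration as brain/plasma level percentage.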

[6] = target: T2, Nuclear receptor subfamily 1 group D member 1; assay: Agonist activity at Rev-erbalpha assessed as NCoR recruitment by FRET assay; format: functional

| SMILES | fold change (FC) [1] | EC50 [2] [µM] | further results |
| --- | --- | --- | --- |
| CCOC(=O)C1Cc2ccccc2CN1Cc1ccc(C(F)(F)F)nc1 (stereo unspecified) | 1 | – | – |
| COc1cccc(OCC2Cc3ccccc3CN2C(=O)c2cccc3ccccc23)c1 (stereo unspecified) | 0.45 | 0.62 | – |
| CCOC(=O)C1Cc2ccccc2CN1C(=O)c1cccc2ccccc12 (stereo unspecified) | 0.41 | 2.5 | – |
| CCOC(=O)C1Cc2ccccc2CN1C(=O)Oc1cccc(C(F)(F)F)c1 (stereo unspecified) | 1 | – | – |
| COc1ccc(OCC2Cc3ccccc3CN2C(=O)c2cccc3ccccc23)cc1 (stereo unspecified) | 0.38 | 0.12 | – |
| CCOC(=O)C1Cc2ccccc2CN1C(=O)c1cccc2oc(C)cc12 (stereo unspecified) | 0.51 | > 3 | – |
| O=C(NCC1Cc2ccccc2CN1C(=O)c1cccc2ccccc12)OCc1ccccc1 (stereo unspecified) | 0.53 | – | – |
| COc1ccccc1OCC1Cc2ccccc2CN1C(=O)c1cccc2ccccc12 (stereo unspecified) | 0.4 | 2 | – |
| O=C(NCc1ccccc1)C1Cc2ccccc2CN1C(=O)c1cccc2ccccc12 (stereo unspecified) | 0.55 | > 3 | – |
| CCOC(=O)C1Cc2ccccc2CN1Cc1ccc([N+](=O)[O-])o1 (stereo unspecified) | 0.9 | – | – |
| NC(=O)C1Cc2ccccc2CN1C(=O)c1cccc2ccccc12 (stereo unspecified) | 0.61 | – | – |
| CCOC(=O)C1Cc2ccccc2CN1Cc1ccc([N+](=O)[O-])s1 (stereo unspecified) | 0.78 | – | – |
| O=C(c1cccc2ccccc12)N1Cc2ccccc2CC1COc1ccc(F)cc1 (stereo unspecified) | 0.43 | 0.8 | – |
| O=C(c1cccc2ccccc12)N1Cc2ccccc2CC1COc1ccc(-c2ccccc2)cc1 (stereo unspecified) | 0.4 | 0.65 | – |
| O=C(c1cccc2ccccc12)N1Cc2ccccc2CC1COc1ccc(F)cc1F (stereo unspecified) | 0.45 | 0.71 | – |
| O=C(c1cccc2ccccc12)N1Cc2ccccc2CC1COCc1ccccc1 (stereo unspecified) | 0.41 | 0.65 | half-life [3]: 1.9 h; Vd (Rattus norvegicus [4]): 3.8 L/kg; F (Rattus norvegicus [5]): 0% |
| CCOC(=O)C1Cc2ccccc2CN1C(=O)c1ccccc1Cl (stereo unspecified) | 0.78 | – | – |
| NCC1Cc2ccccc2CN1C(=O)c1cccc2ccccc12 (stereo unspecified) | 0.74 | – | – |
| CCOc1ccc(OCC2Cc3ccccc3CN2C(=O)c2cccc3ccccc23)cc1 (stereo unspecified) | 0.35 | 0.097 | – |
| O=C(c1cccc2ccccc12)N1Cc2ccccc2CC1CNS(=O)(=O)c1ccccc1 (stereo unspecified) | 0.4 | – | – |
| CCOC(=O)C1Cc2ccccc2CN1C(=O)Nc1ccccc1 (stereo unspecified) | 1.5 | – | – |
| CCOC(=O)C1Cc2ccccc2CN1C(=O)c1ccccc1 (stereo unspecified) | 0.97 | – | – |
| CCOC(=O)C1Cc2ccccc2CN1C(=O)C1CCCc2ccccc21 (stereo unspecified) | 0.73 | – | – |
| O=C(c1cccc2ccccc12)N1Cc2ccccc2CC1COc1cccc2ccccc12 (stereo unspecified) | 0.41 | 1.2 | – |
| CCOC(=O)C1Cc2ccccc2CN1S(=O)(=O)c1cccc2ccccc12 (stereo unspecified) | 0.5 | 1.7 | – |
| CC(C)(C)OC(=O)CN(Cc1ccc(Cl)cc1)Cc1ccc([N+](=O)[O-])s1 [GSK-4112] | 0.82 | 2.3 | half-life [3]: 0.4 h; Drug uptake (Brain): 140%; EC50 [6]: 0.4 µM; Vd (Rattus norvegicus [4]): 9.9 L/kg; F (Rattus norvegicus [5]): 0% |

| SMILES | fold change (FC) [1] | EC50 [2] [µM] | further results |
| --- | --- | --- | --- |
| CCOC(=O)C1Cc2ccccc2CN1Cc1cccc2ccccc12 (stereo unspecified) | 1 | – | – |
| CCCOc1ccc(OCC2Cc3ccccc3CN2C(=O)c2cccc3ccccc23)cc1 (stereo unspecified) | 0.45 | 0.077 | – |
| O=C(O)C1Cc2ccccc2CN1C(=O)c1cccc2ccccc12 (stereo unspecified) | 0.67 | – | – |
| CCOC(=O)C1Cc2ccccc2CN1S(=O)(=O)c1cccc(Br)c1 (stereo unspecified) | 0.75 | – | – |
| CCOC(=O)C1Cc2ccccc2CN1C(=O)Nc1cccc2ccccc12 (stereo unspecified) | 1 | – | – |
| CCOC(=O)C1Cc2ccccc2CN1C(=O)c1cccc2c1CCCC2 (stereo unspecified) | 0.53 | 2.1 | – |
| CCOC(=O)C1Cc2ccccc2CN1Cc1nc2ccccc2s1 (stereo unspecified) | 0.95 | – | – |
| CC(=O)OCC1Cc2ccccc2CN1C(=O)c1cccc2ccccc12 (stereo unspecified) | 0.65 | – | – |
| O=C(Nc1ccccc1)C1Cc2ccccc2CN1C(=O)c1cccc2ccccc12 (stereo unspecified) | 0.59 | – | – |
| COc1ccc(OCC2Cc3ccccc3CN2C(=O)c2cccc3ccccc23)cc1OC (stereo unspecified) | 0.55 | 0.33 | – |
| CCOC(=O)C1Cc2ccccc2CN1S(=O)(=O)c1ccc(C)cc1 (stereo unspecified) | 0.51 | 1.1 | – |
| CC(C)(C)Oc1ccc(OCC2Cc3ccccc3CN2C(=O)c2cccc3ccccc23)cc1 (stereo unspecified) | 0.5 | 0.14 | – |
| O=C(c1cccc2ccccc12)N1Cc2ccccc2CC1CNCc1ccccc1 (stereo unspecified) | 0.43 | > 3 | half-life [3]: 1.7 h; Vd (Rattus norvegicus [4]): 3.8 L/kg; F (Rattus norvegicus [5]): 0% |
| O=C(c1cccc2ccccc12)N1Cc2ccccc2CC1COc1ccc(OC(F)(F)F)cc1 (stereo unspecified) | 0.4 | 0.6 | – |
| O=C(c1cccc2ccccc12)N1Cc2ccccc2CC1COc1ccc(-n2cncn2)cc1 (stereo unspecified) | 0.35 | 0.12 | – |
| CCOC(=O)C1Cc2ccccc2CN1Cc1ccc(C(=O)O)s1 (stereo unspecified) | 1 | – | – |
| O=C(c1cccc2ccccc12)N1Cc2ccccc2CC1COc1ccccc1 (stereo unspecified) | 0.37 | 0.84 | – |
| CCOC(=O)C1Cc2ccccc2CN1C(=O)C1COc2ccccc2O1 (stereo unspecified) | 0.81 | – | – |
| CCOC(=O)C1Cc2ccccc2CN1C(=O)Oc1ccc(Cl)cc1 (stereo unspecified) | 1.3 | – | – |
| O=C(c1cccc2ccccc12)N1Cc2ccccc2CC1CO (stereo unspecified) | 0.71 | – | – |
| CN(C)c1cccc(OCC2Cc3ccccc3CN2C(=O)c2cccc3ccccc23)c1 (stereo unspecified) | 0.3 | 0.78 | – |
| CCOC(=O)C1Cc2ccccc2CN1C(=O)c1ccno1 (stereo unspecified) | 1 | – | – |
| CCOC(=O)C1Cc2ccccc2CN1C(=O)c1cccc2cccnc12 (stereo unspecified) | 0.64 | – | – |
| CCOC(=O)C1Cc2ccccc2CN1C(=O)Oc1ccccc1 (stereo unspecified) | 1 | – | – |
| CCOC(=O)C1Cc2ccccc2CN1C(=O)c1cccc(Br)c1 (stereo unspecified) | 0.97 | – | – |
